Results reported in ChEMBL document CHEMBL3259732, “Vascular effects of diphenylmethoxypiperidine-derived dopamine uptake inhibitors” (2014).
Active and inactive are the calls of the source. The rule behind the calls is not given here.

Experiments:
Type in all cases: functional
[1] = Vascular activity in receptor-dependent rat mesenteric resistance artery assessed as inhibition of noradrenaline-induced contraction at 3 x 10^-6 M after 5 mins
Procedure, shortened: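 Rat mesenteric resistance arteries set to optimal diameter (OD = 0.9 L100, from the diameter at 100 mmHg transmural pressure). Rings pre-incubated with test agent at 3 x 10^-6 M, then given a dose–response curve to noradrenaline as the receptor-dependent contraction. Inhibition read against control arteries, p<0.05.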

[2] = (§1) Vascular activity in receptor-independent rat mesenteric resistance artery assessed as inhibition of KCl-induced contraction at 3 x 10^-6 M after 5 mins
Procedure, shortened: (§2)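 Receptor-independent response in rat mesenteric resistance arteries normalized to optimal diameter at 100 mmHg transmural pressure. After pre-incubation with test agent at 3 x 10^-6 M, maximal contraction to 75 mM KCl was recorded. Block was judged against control arteries, p<0.05.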

[3] = Vascular activity in receptor-dependent rat mesenteric resistance artery assessed as inhibition of noradrenaline-induced contraction at 3 x 10^-6 M after 5 mins relative to maximal response to KCl; set-up: scale not given: the % may be the effect or the level left
Rattus norvegicus = organism: Rattus norvegicus; assay: as §1; procedure, shortened: as §2

Compound | pD2 [1] | inhibition at 3 µM [2] [%] | Activity [3] [%] | inhibition (Rattus norvegicus)
Fc1ccc(C(OC2CCNCC2)c2ccc(F)cc2)cc1 | 5.17 | 70 | 116 | 
NC[C@H](O)c1ccc(O)c(O)c1.O=C(O)C(O)C(O)C(=O)O | 5.95 |  | 122 | 
CCCCN1CCC(OC(c2ccc(Cl)cc2)c2ccc(Cl)cc2)CC1 | 4.26 |  | 99 | Active
CN1CCC(OC(c2ccccc2)c2ccccc2)CC1 [DIPHENYLPYRALINE] | 5.38 | 70 | 129 | 
CC(C)N1CCC(OC(c2ccc(F)cc2)c2ccc(F)cc2)CC1 | 4.48 |  | 121 | Active
CN1CCC(OC(c2ccc(F)cc2)c2ccc(F)cc2)CC1 | 5.1 | 70 | 121 | 
COC(=O)[C@H]1[C@@H](OC(=O)c2ccccc2)C[C@@H]2CC[C@H]1N2C [COCAINE] | 6.52 |  | 130 | inactive
CN1CCC(OC(c2ccccc2)c2ccc(Cl)cc2)CC1 (stereo not drawn) | 5.08 | 70 | 113 | 
